In ChEMBL document CHEMBL3580606, “One-pot reaction to obtain N,N'-disubstituted guanidines of pyrazolo[4,3-e][1,2,4]triazolo[1,5-c]pyrimidine scaffold as human A3 adenosine receptor antagonists” (J Med Chem, 2015):

What was measured:
[1] = molecular target: T1, Adenosine receptor A2b (Homo sapiens) (UniProt P29275); test: Antagonist activity at human adenosine A2B receptor expressed in CHO cells assessed as inhibition of NECA-stimulated cyclic AMP production by scintillation counting analysis in presence of [3H]-cyclic AMP; type: cell-based; set-up: inhibition: concentration or dose not given beside the values; details: for inhibition: concentration not given here
T1 sequence (whole entry): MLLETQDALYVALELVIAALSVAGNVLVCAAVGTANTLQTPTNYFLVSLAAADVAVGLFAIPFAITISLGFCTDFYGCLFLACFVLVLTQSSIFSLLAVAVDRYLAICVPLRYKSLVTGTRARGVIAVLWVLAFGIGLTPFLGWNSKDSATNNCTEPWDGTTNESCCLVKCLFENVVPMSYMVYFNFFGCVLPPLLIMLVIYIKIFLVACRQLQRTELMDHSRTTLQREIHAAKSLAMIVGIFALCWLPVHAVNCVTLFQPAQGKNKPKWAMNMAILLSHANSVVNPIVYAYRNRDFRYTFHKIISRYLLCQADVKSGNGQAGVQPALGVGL
Method in brief: (§1)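 Preincubated at 37 °C. A2B: antagonism of NECA (100 nM)-stimulated cAMP. A3: forskolin 1 µM plus Cl-IB-MECA (100 nM). Stopped with cold 6% TCA, then ether-extracted. cAMP measured by competition protein binding with [3H]cAMP. KB derived by modified Cheng-Prusoff (Leff and Dougall), mean ± SEM.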

Adenosine receptor A3 = molecular target: T2, Adenosine receptor A3 (Homo sapiens, UniProt P0DMS8); test: (§2) Displacement of [3H]-MRE3008F20 from human adenosine A3 receptor expressed in CHO cell membranes after 120 mins by scintillation counting analysis
T2 sequence (P0DMS8 whole entry): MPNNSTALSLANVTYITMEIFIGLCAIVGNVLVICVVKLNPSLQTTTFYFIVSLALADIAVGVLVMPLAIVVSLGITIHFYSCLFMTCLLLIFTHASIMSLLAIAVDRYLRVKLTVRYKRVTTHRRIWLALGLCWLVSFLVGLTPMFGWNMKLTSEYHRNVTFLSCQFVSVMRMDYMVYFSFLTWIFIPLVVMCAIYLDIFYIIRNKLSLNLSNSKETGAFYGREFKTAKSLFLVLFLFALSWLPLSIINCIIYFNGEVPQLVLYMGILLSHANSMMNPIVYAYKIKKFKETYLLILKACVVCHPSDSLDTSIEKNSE
Method in brief: (§3)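 Membranes from transfected CHO cells in 50 mM Tris HCl, 10 mM MgCl2, 1 mM EDTA, pH 7.4, at 50 µg protein/assay. [3H]MRE3008F20 1 nM with 6-8 ligand concentrations, 120 min at 4 °C. Non-specific binding defined with 1 µM MRE3008F20. GF/B filtration, then scintillation counting. Ki by Cheng-Prusoff, n=3-6, mean ± SEM.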

Adenosine receptor A2a = Adenosine receptor A2a (Homo sapiens, UniProt P29274); test: Displacement of [3H]-ZM241385 from human adenosine A2A receptor expressed in CHO cell membranes after 60 mins by scintillation counting analysis
Adenosine receptor A2a, sequence (P29274 whole entry): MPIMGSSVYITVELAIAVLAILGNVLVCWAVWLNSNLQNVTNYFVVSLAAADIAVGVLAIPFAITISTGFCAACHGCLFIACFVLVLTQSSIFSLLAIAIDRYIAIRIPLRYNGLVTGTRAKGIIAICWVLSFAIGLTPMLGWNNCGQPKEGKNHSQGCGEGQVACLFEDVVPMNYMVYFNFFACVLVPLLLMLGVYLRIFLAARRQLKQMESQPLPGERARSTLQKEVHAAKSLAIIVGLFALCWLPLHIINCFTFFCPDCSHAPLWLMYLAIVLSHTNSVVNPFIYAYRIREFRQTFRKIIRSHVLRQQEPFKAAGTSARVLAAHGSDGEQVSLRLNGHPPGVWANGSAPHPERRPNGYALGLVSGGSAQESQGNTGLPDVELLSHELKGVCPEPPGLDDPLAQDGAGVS
Method in brief: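 Membranes from transfected CHO cells in 50 mM Tris HCl, 10 mM MgCl2, pH 7.4, at 50 µg protein/assay. [3H]ZM241385 2 nM with 6-8 competitor concentrations, 60 min at 4 °C. Non-specific binding defined with 1 µM ZM241385. Filtered on GF/B, bound radioactivity counted. Ki via Cheng-Prusoff, n=3-6, mean ± SEM.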

[2] = molecular target: T3, Adenosine receptor A3 (Homo sapiens) (UniProt P0DMS8); test: Antagonist activity at human adenosine A3 receptor expressed in CHO cells assessed as inhibition of Cl-IB-MECA-mediated suppression of forskolin-induced cyclic-AMP accumulation by scintillation counting analysis in presence of [3H]-cyclic AMP; type: cell-based; method in brief: as §1
T3 sequence (whole entry): T2 sequence (P0DMS8 whole entry)

Adenosine receptor A1 = molecular target: T4, Adenosine receptor A1 (Homo sapiens, UniProt P30542); test: (§4) Displacement of [3H]-DPCPX from human adenosine A1 receptor expressed in CHO cell membranes after 120 mins by scintillation counting analysis
T4 sequence (P30542 whole entry): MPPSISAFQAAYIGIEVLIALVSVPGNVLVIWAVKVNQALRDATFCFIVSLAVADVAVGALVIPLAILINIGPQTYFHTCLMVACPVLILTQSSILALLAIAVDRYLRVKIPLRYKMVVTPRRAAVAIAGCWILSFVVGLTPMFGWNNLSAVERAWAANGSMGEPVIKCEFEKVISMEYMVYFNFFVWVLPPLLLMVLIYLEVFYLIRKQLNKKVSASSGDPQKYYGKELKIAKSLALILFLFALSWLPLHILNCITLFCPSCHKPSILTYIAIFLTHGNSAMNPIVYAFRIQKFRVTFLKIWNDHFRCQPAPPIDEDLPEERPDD
Method in brief: (§5)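 Membranes from transfected CHO cells in 50 mM Tris HCl pH 7.4 at 50 µg protein/assay, pretreated with adenosine deaminase 2 IU/ml. [3H]DPCPX 1 nM against 6-8 antagonist concentrations, 120 min at 25 °C. Non-specific binding defined with 1 µM DPCPX. GF/B filtration, then scintillation counting. Ki by Cheng-Prusoff, n=3-6, mean ± SEM.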

[3] = molecular target: T5, Adenosine receptor A1 (Homo sapiens) (UniProt P30542); test: as §4; set-up: concentration or dose not given beside the values; method in brief: as §5
T5 sequence (whole entry): T4 sequence (P30542 whole entry)

[4] = molecular target: T3, Adenosine receptor A3 (Homo sapiens); test: as §2; method in brief: as §3

Kb [1] [nM]	inhibition [1] [%]	Ki (Adenosine receptor A3) [nM]	Ki (Adenosine receptor A2a) [nM]	inhibition (Adenosine receptor A2a) [%]	Kb [2] [nM]	Ki (Adenosine receptor A1) [nM]	inhibition [3] [%]	inhibition [4] [%]	inhibition ([2]; concentration not given here) [%]	Compound
> 1000	4	42	> 1000	1	42	> 1000	7	–	–	COc1ccc(NC(=Nc2nc3nn(C)cc3c3nc(-c4ccco4)nn23)Nc2ccc(OC)cc2)cc1
> 1000	1	79	> 1000	2	67	> 1000	10	–	–	Cn1cc2c(nc(N=C(Nc3ccccc3)Nc3ccccc3)n3nc(-c4ccco4)nc23)n1
> 1000	1	18	> 1000	1	13	> 1000	1	–	–	Cn1cc2c(nc(N=C(Nc3ccc([N+](=O)[O-])cc3)Nc3ccc([N+](=O)[O-])cc3)n3nc(-c4ccco4)nc23)n1
> 1000	1	30	> 1000	1	33	> 1000	1	–	–	Cn1cc2c(nc(N=C(Nc3ccc(C#N)cc3)Nc3ccc(C#N)cc3)n3nc(-c4ccco4)nc23)n1
> 1000	1	89	> 1000	1	74	> 1000	17	–	–	Cn1cc2c(nc(N=C(Nc3cccc(Cl)c3)Nc3cccc(Cl)c3)n3nc(-c4ccco4)nc23)n1
> 1000	2	71	> 1000	11	63	> 1000	8	–	–	Cn1cc2c(nc(N=C(Nc3ccc(Cl)cc3)Nc3ccc(Cl)cc3)n3nc(-c4ccco4)nc23)n1
> 1000	3	33	> 1000	1	36	> 1000	4	–	–	CC(C)NC(=Nc1nc2nn(C)cc2c2nc(-c3ccco3)nn12)NC(C)C
> 1000	1	155	> 1000	18	141	> 1000	1	–	–	COc1cccc(NC(=Nc2nc3nn(C)cc3c3nc(-c4ccco4)nn23)Nc2cccc(OC)c2)c1
> 1000	3	63	> 1000	1	57	> 1000	6	–	–	Cc1ccc(NC(=Nc2nc3nn(C)cc3c3nc(-c4ccco4)nn23)Nc2ccc(C)cc2)cc1
> 1000	1	345	> 1000	10	362	> 1000	1	–	–	Cn1cc2c(nc(N=C(Nc3ccc(Br)cc3)Nc3ccc(Br)cc3)n3nc(-c4ccco4)nc23)n1
> 1000	2	520	> 1000	1	537	> 1000	3	–	–	Cn1cc2c(nc(N=C(Nc3cccc(C(F)(F)F)c3)Nc3cccc(C(F)(F)F)c3)n3nc(-c4ccco4)nc23)n1
> 1000	1	122	> 1000	16	129	> 1000	1	–	–	Cn1cc2c(nc(N=C(Nc3ccc(F)cc3)Nc3ccc(F)cc3)n3nc(-c4ccco4)nc23)n1
> 1000	1	> 1000	> 1000	3	> 1000	> 1000	22	19	3	CCN/C(=N\c1nc2nn(C)cc2c2nc(-c3ccco3)nn12)NCCCN(C)C
> 1000	4	29	> 1000	3	32	> 1000	25	–	–	Cn1cc2c(nc(N=C(NC3CCCCC3)NC3CCCCC3)n3nc(-c4ccco4)nc23)n1
